Target: T1, Polyunsaturated fatty acid 5-lipoxygenase (Rattus norvegicus, UniProt P12527)
T1 sequence (P12527 whole entry): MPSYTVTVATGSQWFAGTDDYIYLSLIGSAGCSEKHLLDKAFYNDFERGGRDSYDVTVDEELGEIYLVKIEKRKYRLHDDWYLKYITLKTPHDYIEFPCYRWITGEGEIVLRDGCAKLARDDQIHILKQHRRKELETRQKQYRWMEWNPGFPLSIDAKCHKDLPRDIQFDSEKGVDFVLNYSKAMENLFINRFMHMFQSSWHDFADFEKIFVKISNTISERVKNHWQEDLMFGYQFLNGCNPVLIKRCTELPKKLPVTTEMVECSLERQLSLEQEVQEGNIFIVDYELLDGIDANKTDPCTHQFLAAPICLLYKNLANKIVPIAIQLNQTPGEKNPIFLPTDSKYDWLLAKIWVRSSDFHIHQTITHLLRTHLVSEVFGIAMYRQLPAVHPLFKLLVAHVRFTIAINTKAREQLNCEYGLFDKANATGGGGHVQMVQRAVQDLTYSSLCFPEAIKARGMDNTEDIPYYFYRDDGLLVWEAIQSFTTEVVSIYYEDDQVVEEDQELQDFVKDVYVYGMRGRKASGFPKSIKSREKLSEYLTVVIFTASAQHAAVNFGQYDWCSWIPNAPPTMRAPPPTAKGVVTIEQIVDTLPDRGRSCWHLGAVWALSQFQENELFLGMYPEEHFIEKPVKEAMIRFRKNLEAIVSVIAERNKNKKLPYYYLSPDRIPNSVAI
Assay: Inhibition of 5-lipoxygenase in Wistar rat peritoneal leukocytes
Summary of the method: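 Leukocytes (~85% PMNs) were elicited in male Wistar rats (200-300 g) with ip 6% oyster glycogen and harvested 16-20 h later. Cells at 2.5 × 10^6/mL in complete HBSS were tested in triplicate, preincubated with the sample (in DMSO, or CHCl3 evaporated) for 10 min at 37 °C, then given A23187 for 10 min. Supernatant LTB4 was measured by RIA (3H-LTB4 tracer, rabbit antiserum, 18 h, 4 °C).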

Question: For `C=C1CCCC(C)C(=O)C(=O)[C@@H]2[C@@H]1CC2(C)C` (stereo partly specified) [buddledin B], which IC50 is on record?
Answer: > 200 µM
